Values after ≈ are worked out from the molar mass of the structure shown.
Experiments:
[1] = tested on: Mus musculus; assay: Analgesic activity in Swiss albino mouse assessed as reduction of acetic acid-induced writhing at 40.8 nmol/kg, po after 5 mins; format: functional; set-up: scale not given: the % may be the effect or the level left
Method in brief: (§1)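 Male Swiss albino mice (23-25 g), standard diet and water ad libitum, 23 ± 1 °C, 12 h light/dark cycle. Test compound given orally; 0.6% acetic acid (10 mL/kg) injected ip. Stretching movements counted for 10 min, beginning 5 min after administration.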

[2] = tested on: Rattus norvegicus; assay: Antiinflammatory activity in rat assessed as reduction of carrageenan-induced paw pressure at 40 mg/kg, po after 60 mins post carrageenan-challenge; format: functional; set-up: scale not given: the % may be the effect or the level left
Method in brief: (§2)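 Rats (Sprague-Dawley or Wistar, 150-200 g) received intraplantar carrageenan 4 h before testing, then oral compound or CMC vehicle. Paw-pressure threshold read before treatment and at 15, 30, 45 and 60 min after treatment, compared with saline and carrageenan controls.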

[3] = tested on: Rattus norvegicus; assay: Antiinflammatory activity in rat assessed as reduction of carrageenan-induced paw pressure at 40 mg/kg, po after 30 mins post carrageenan-challenge; format: functional; set-up: scale not given: the % may be the effect or the level left; method in brief: as §2
[4] = tested on: Rattus norvegicus; assay: Antiinflammatory activity in rat assessed as reduction of carrageenan-induced paw pressure at 40 mg/kg, po after 45 mins post carrageenan-challenge; format: functional; set-up: scale not given: the % may be the effect or the level left; method in brief: as §2
[5] = tested on: Rattus norvegicus; assay: Antiinflammatory activity in rat assessed as reduction of carrageenan-induced oedema in right hind paw at 40 mg/kg, po after 4 hrs post carrageenan-challenge; format: functional; set-up: scale not given: the % may be the effect or the level left
Method in brief: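 Sprague-Dawley or Wistar rats (150-200 g). Carrageenan injected intraplantar; oral treatment with test compound or CMC vehicle. Right hind paw volume measured 4 h after carrageenan and compared with saline- and carrageenan-treated controls.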

[6] = Solubility of the compound in PBS buffer at pH 7.4 by HPLC analysis; format: physicochemical
Method in brief: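 20 mM DMSO stocks diluted 1:100 into 0.01 M PBS pH 7.4 in duplicate wells of a solubility filter plate, shaken 90 min at 300 rpm. Seven-point calibration standards from 1 to 200 μM.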

[7] = Solubility of the compound in simulated gastric fluid without pepsin at pH 1.5 by HPLC analysis; format: physicochemical
Method in brief: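 Compound from 20 mM DMSO stock diluted 1:100 into 0.05 M simulated gastric fluid without pepsin (pH 1.5 with HCl), duplicate wells on a solubility filter plate, shaken 90 min at 300 rpm. Seven-point calibration standards from 1 to 200 μM.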

[8] = tested on: Mus musculus; assay: Analgesic activity in Swiss albino mouse assessed as reduction of acetic acid-induced writhing at 84 nmol/kg, po after 5 mins; format: functional; set-up: scale not given: the % may be the effect or the level left; method in brief: as §1
[9] = tested on: Rattus norvegicus; assay: Antiinflammatory activity in rat assessed as reduction of carrageenan-induced paw pressure at 40 mg/kg, po after 15 mins post carrageenan-challenge; format: functional; set-up: scale not given: the % may be the effect or the level left; method in brief: as §2
[10] = tested on: Mus musculus; assay: Analgesic activity in Swiss albino mouse assessed as reduction of acetic acid-induced writhing at 81.6 nmol/kg, po after 5 mins; format: functional; set-up: scale not given: the % may be the effect or the level left; method in brief: as §1
[11] = target: T1, Prostaglandin G/H synthase 1 (Mus musculus, UniProt P22437); assay: Inhibition of COX1-mediated PGE2 production in mouse J774 cells preincubated for 15 mins measured after 30 mins by radioimmunoassay; format: cell-based
T1 sequence (P22437 whole entry): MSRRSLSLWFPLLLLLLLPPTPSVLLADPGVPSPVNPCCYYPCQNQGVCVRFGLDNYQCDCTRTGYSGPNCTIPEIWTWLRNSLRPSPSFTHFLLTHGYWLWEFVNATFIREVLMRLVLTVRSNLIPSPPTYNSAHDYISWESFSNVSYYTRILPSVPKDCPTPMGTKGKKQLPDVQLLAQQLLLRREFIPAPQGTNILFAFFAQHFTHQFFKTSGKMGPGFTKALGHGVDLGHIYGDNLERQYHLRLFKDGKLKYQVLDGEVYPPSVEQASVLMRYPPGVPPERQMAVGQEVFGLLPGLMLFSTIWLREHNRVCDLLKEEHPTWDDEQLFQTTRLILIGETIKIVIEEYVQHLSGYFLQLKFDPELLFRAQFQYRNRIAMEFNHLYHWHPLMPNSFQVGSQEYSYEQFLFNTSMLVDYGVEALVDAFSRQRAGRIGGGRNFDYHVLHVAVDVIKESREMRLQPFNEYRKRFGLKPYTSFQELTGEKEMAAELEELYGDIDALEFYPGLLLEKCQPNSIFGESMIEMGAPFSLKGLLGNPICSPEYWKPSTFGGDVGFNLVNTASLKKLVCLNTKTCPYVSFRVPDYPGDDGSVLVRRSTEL
Method in brief: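 Murine J774 macrophages in DMEM/10% FBS, adhered 2 h at 37 °C. […] Supernatant PGE2 measured by RIA. Triplicate wells, mean of three experiments; IC50 by sigmoidal variable-slope fit.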

[12] = tested on: J774; assay: Selectivity index, ratio of IC50 for COX1-mediated PGE2 production to IC50 for COX2-mediated PGE2 production in mouse J774 cells; format: cell-based
Method in brief: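 Ratio of the COX-1 IC50 to the COX-2 IC50, both from PGE2 RIA in J774 cells. For COX-1, cells were given compound for 15 min, then 15 μM arachidonic acid for 30 min; lower concentrations (0.01–1 μM) were tested when warranted. For COX-2, cells were given LPS 10 µg/mL for 24 h with compound at 0.01–10 μM. IC50 came from a sigmoidal variable-slope fit.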

[13] = target: T2, Prostaglandin G/H synthase 2 (Mus musculus) (UniProt Q05769); assay: Inhibition of COX2-mediated PGE2 production in LPS-induced mouse J774 cells by radioimmunoassay relative to control; format: cell-based; set-up: concentration or dose not given beside the values; conditions: concentration not given here
T2 sequence (whole entry): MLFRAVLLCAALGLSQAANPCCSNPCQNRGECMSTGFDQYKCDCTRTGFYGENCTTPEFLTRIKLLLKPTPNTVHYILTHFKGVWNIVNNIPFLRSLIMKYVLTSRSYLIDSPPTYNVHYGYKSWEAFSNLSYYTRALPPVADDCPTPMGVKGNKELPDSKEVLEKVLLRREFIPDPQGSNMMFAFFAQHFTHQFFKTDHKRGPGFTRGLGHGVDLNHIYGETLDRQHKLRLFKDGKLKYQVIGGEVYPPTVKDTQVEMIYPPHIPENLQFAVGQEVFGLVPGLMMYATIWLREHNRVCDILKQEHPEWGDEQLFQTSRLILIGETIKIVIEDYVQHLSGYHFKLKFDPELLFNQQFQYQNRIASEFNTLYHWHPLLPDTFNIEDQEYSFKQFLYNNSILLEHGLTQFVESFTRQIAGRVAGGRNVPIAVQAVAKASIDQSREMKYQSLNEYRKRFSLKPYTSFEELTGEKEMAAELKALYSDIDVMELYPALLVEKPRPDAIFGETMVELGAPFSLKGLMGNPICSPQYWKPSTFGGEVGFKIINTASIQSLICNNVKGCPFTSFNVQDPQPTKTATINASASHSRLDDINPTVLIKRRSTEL
Method in brief: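 J774 cells, cultured as for the COX-1 assay, were stimulated 24 h with E. coli LPS (10 µg/mL) to induce COX-2, with or without compound at 0.01–10 μM. Supernatant PGE2 was measured by RIA as % inhibition versus control, triplicate wells, mean of three experiments. IC50 came from a sigmoidal variable-slope dose-response fit.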

[14] = target: T3, Prostaglandin G/H synthase 2 (Mus musculus, UniProt Q05769); assay: Inhibition of COX2-mediated PGE2 production in LPS-induced mouse J774 cells by radioimmunoassay; format: cell-based
T3 sequence (Q05769 whole entry): T2 sequence (whole entry)
Method in brief: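 J774 murine macrophages stimulated 24 h with E. coli LPS (10 µg/mL) to induce COX-2, with or without compound (0.01–10 μM). Supernatant PGE2 measured by RIA; percent inhibition against controls. Triplicate wells, mean of three experiments; IC50 from sigmoidal variable-slope fit.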

[15] = target: T4, Prostaglandin G/H synthase 1 (Mus musculus) (UniProt P22437); assay: Inhibition of COX1-mediated PGE2 production in mouse J774 cells at 10 uM preincubated for 15 mins measured after 30 mins by radioimmunoassay relative to control; format: cell-based
T4 sequence (whole entry): T1 sequence (P22437 whole entry)
Method in brief: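 Murine J774 macrophages in DMEM with 10% FBS, glutamine, HEPES, pyruvate and antibiotics, adhered 2 h at 37 °C in 5% CO2. Medium was refreshed, cells were pretreated with compound for 15 min, then given 15 μM arachidonic acid for 30 min at 37 °C. PGE2 in supernatant was measured by RIA as % inhibition versus control, triplicate wells, mean of three experiments.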

| SMILES | Activity [1] | Activity [2] | Activity [3] | Activity [4] | Activity [5] | solubility [6] | solubility [7] | Activity [8] | Activity [9] | Activity [10] | IC50 [11] | Ratio IC50 [12] | inhibition [13] | IC50 [14] | inhibition [15] |
| --- | --- | --- | --- | --- | --- | --- | --- | --- | --- | --- | --- | --- | --- | --- | --- |
| Cc1c(CC(=O)OCCCO[N+](=O)[O-])cc(-c2ccc(S(C)(=O)=O)cc2)n1-c1cccc(F)c1 | 23.3% | 17% | 41% | 40% | 35% | 1.1 µM (≈ 0.54 µg/mL) | < 1 µM | 71.2% | 40% | 26.4% | – | – | – | – | – |
| Cc1c(C(N)C(=O)OCCCO[N+](=O)[O-])cc(-c2ccc(S(C)(=O)=O)cc2)n1-c1cccc(F)c1 (stereo not given) | – | – | – | – | – | – | – | – | – | – | > 10000 nM | > 6.62 | 100% | 1510 nM | 5% |
| Cc1c(C(N)C(=O)OCCCCO)cc(-c2ccc(S(C)(=O)=O)cc2)n1-c1ccc(F)cc1 (stereo not given) | – | – | – | – | – | – | – | – | – | – | > 10000 nM | > 45.5 | 100% | 220 nM | 10% |
| Cc1c(C(N)C(=O)OCCCCO[N+](=O)[O-])cc(-c2ccc(S(C)(=O)=O)cc2)n1-c1cccc(F)c1 (stereo not given) | – | – | – | – | – | – | – | – | – | – | > 10000 nM | > 7.09 | 59% | 1410 nM | 15% |
| Cc1c(C(N)C(=O)OCCCO)cc(-c2ccc(S(C)(=O)=O)cc2)n1-c1cccc(F)c1 (stereo not given) | – | – | – | – | – | – | – | – | – | – | > 10000 nM | > 8.4 | 79% | 1190 nM | 30% |
